Assay results as given in ChEMBL document CHEMBL1121577, “Glycerides as prodrugs. 3. Synthesis and antiinflammatory activity of [1-(p-chlorobenzoyl)-5-methoxy-2-methylindole-3-acetyl]glycerides (indomethacin glycerides)” (J Med Chem, 1980).
Calls of active or inactive are those of the source. The calls are words filed in the database; no cut-off is given here.

Legend:
Rattus norvegicus [1] = test: inhibition of swelling in rat paw edema was measured at a dose of 0.8 micro mol/kg/day for days 14-25; type: functional
In short: (§1)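 Adjuvant arthritis in rats: mycobacterial adjuvant injected subcutaneously into the tail; on day 14 animals with definite disease were selected and dosed daily on days 14-25. Hind paw swelling and severity scores (four paws scored) were expressed as % change vs diseased controls. Body weight gain was assessed over days 1-25; + marks significant gain.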

Rattus norvegicus [2] = test: inhibition of swelling in rat paw edema was measured at a dose of 14.0 micro mol/kg/day for days 14-25; type: functional; in short: as §1
Rattus norvegicus [3] = test: Percent changes of hind paw edema and severity scores compared to control animals at 3.3 micro mol/kg/day; type: functional; in short: as §1
Rattus norvegicus [4] = test: Gain in the body weight of rat was measured at 14.0 micro mol/kg/day. (+ means significant body weight); type: functional, organism-based; in short: as §1
Rattus norvegicus [5] = test: Percent changes of hind paw edema and severity scores compared to control animals at 0.8 micro mol/kg/day; type: functional; in short: as §1
Rattus norvegicus [6] = test: Percent changes of hind paw edema and severity scores compared to control animals at 14.0 micro mol/kg/day; type: functional; in short: as §1
[7] = Ratio of UD50 to that of ED25; type: ADME; settings: read-out: Therapeutic ratio
In short: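 Therapeutic index calculated as UD50 (dose causing gastric lesions in 50% of rats) divided by ED25 (dose inhibiting carrageenin paw edema by 25%), both from the same oral rat study.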

Rattus norvegicus [8] = test: Dose that inhibits paw swelling by 25% compared with control in carrgeenin rat paw edema assay; type: functional
In short: (§2)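 Rats given glycerides or indomethacin orally 2 h before subplantar injection of 0.1 mL 1.5% carrageenin solution.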

Rattus norvegicus [9] = test: inhibition of swelling in rat adjuvant-induced arthritis was measured at a dose of 3.3 micro mol/kg/day for days 14-25
Rattus norvegicus [10] = test: Percent changes of hind paw edema and severity scores compared to control animals at 1.6 micro mol/kg/day; type: functional; in short: as §1
Rattus norvegicus [11] = test: Gain in the body weight of rat was measured at 3.3 micro mol/kg/day. (+ means significant body weight); type: functional, organism-based; in short: as §1
Rattus norvegicus [12] = species: Rattus norvegicus; test: compound was measured as dose which produces lesions in the treated animals.; type: functional
In short: (§3)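 Stomachs of rats from the oral carrageenin paw edema study (dosed 2 h before carrageenin) examined for gastric lesions by the Brodie and Hansen method. UD50 is the dose producing lesions in 50% of treated animals.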

Rattus norvegicus [13] = test: inhibition of swelling in rat paw edema was measured at a dose of 1.6 micro mol/kg/day for days 14-25; type: functional; in short: as §1
Rattus norvegicus [14] = test: Gain in the body weight of rat was measured at 5.6 micro mol/kg/day. (+ means significant body weight); type: functional, organism-based; in short: as §1
Rattus norvegicus [15] = test: Percent changes of hind paw edema and severity scores compared to control animals at 11.0 micro mol/kg/day; type: functional; in short: as §1
Rattus norvegicus [16] = test: Percent changes of hind paw edema and severity scores compared to control animals at 1.4 micro mol/kg/day; type: functional; in short: as §1
Rattus norvegicus [17] = test: inhibition of swelling in rat paw edema was measured at a dose of 1.4 micro mol/kg/day for days 14-25; type: functional
In short: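 Rat adjuvant arthritis: adjuvant injected subcutaneously into the tail; after 14 days, only rats with definite disease were treated, with daily doses on days 14-25. Hind paw swelling was expressed as percent change versus diseased controls. Severity was scored on four paws, and body weight gain was followed over days 1-25.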

Rattus norvegicus [18] = test: Gain in the body weight of rat was measured at 11.0 micro mol/kg/day. (+ means significant body weight); type: functional, organism-based; in short: as §1
Rattus norvegicus [19] = test: inhibition of swelling in rat paw edema was measured at a dose of 5.6 micro mol/kg/day for days 14-25; type: functional; in short: as §1
Rattus norvegicus [20] = test: inhibition of swelling in rat paw edema was measured at a dose of 11.0 micro mol/kg/day for days 14-25; type: functional; in short: as §1
Rattus norvegicus [21] = test: inhibition of swelling in rat paw edema was measured at a dose of 2.8 micro mol/kg/day for days 14-25; type: functional; in short: as §1
Rattus norvegicus [22] = test: Percent changes of hind paw edema and severity scores compared to control animals at 5.6 micro mol/kg/day; type: functional; in short: as §1
[23] = Ratio of UD50 to that of ED25; settings: read-out: Therapeutic ratio
Rattus norvegicus [24] = test: Percent changes of hind paw edema and severity scores compared to control animals at 2.8 micro mol/kg/day; type: functional; in short: as §1
Rattus norvegicus [25] = species: Rattus norvegicus; test: Dose which produced lesions in 50% of the treated animals; type: functional; in short: as §3
Rattus norvegicus [26] = test: inhibition of swelling in rat paw edema was measured at a dose of 0.7 micro mol/kg/day for days 14-25; type: functional; in short: as §1
Rattus norvegicus [27] = test: Percent changes of hind paw edema and severity scores compared to control animals at 7.0 micro mol/kg/day; type: functional; in short: as §1
Rattus norvegicus [28] = test: Gain in the body weight of rat was measured at 2.8 micro mol/kg/day. (+ means significant body weight); type: functional, organism-based; in short: as §1
Rattus norvegicus [29] = test: inhibition of swelling in rat paw edema was measured at a dose of 7.0 micro mol/kg/day for days 14-25; type: functional; in short: as §1
Rattus norvegicus [30] = test: Percent changes of hind paw edema and severity scores compared to control animals at 0.7 micro mol/kg/day; type: functional; in short: as §1
Rattus norvegicus [31] = test: Gain in the body weight of rat was measured at 7.0 micro mol/kg/day. (+ means significant body weight); type: functional, organism-based; in short: as §1
Rattus norvegicus [32] = test: Dose that inhibits paw swelling by 25% compared with control in carrgeenin rat paw edema assay; i = inactive at 26 uM/Kg; type: functional, organism-based; in short: as §2
Rattus norvegicus [33] = test: Dose that inhibits paw swelling by 25% compared with control in carrgeenin rat paw edema assay; i = inactive at 18 umol/kg; type: functional, organism-based; in short: as §2

COc1ccc2c(c1)c(CC(=O)OC(COC(C)=O)COC(C)=O)c(C)n2C(=O)c1ccc(Cl)cc1
Inhibition (Rattus norvegicus [1]): 43% | Inhibition (Rattus norvegicus [2]): 79% | Change (Rattus norvegicus [3]): 55% | Change (Rattus norvegicus [4]): significant body weight | Change (Rattus norvegicus [5]): 25% | Change (Rattus norvegicus [6]): 60% | selectivity ratio [7]: 5 | ED25 (Rattus norvegicus [8]): 14 µM/kg | Inhibition (Rattus norvegicus [9]): 72% | Change (Rattus norvegicus [10]): 28% | Change (Rattus norvegicus [11]): significant body weight | UD50 (Rattus norvegicus [12]): 67 µM/kg | Inhibition (Rattus norvegicus [13]): 50%

CCCCCCCCCCCC(=O)OCC(COC(=O)CCCCCCCCCCC)OC(=O)Cc1c(C)n(C(=O)c2ccc(Cl)cc2)c2ccc(OC)cc12
Change (Rattus norvegicus [14]): significant body weight | Change (Rattus norvegicus [15]): 74% | Change (Rattus norvegicus [16]): 30% | Inhibition (Rattus norvegicus [17]): 30% | Change (Rattus norvegicus [18]): significant body weight | Inhibition (Rattus norvegicus [19]): 63% | Inhibition (Rattus norvegicus [20]): 73% | Inhibition (Rattus norvegicus [21]): 70% | ED25 (Rattus norvegicus [8]): 13 µM/kg | Change (Rattus norvegicus [22]): 53% | selectivity ratio [23]: 6 | Change (Rattus norvegicus [24]): 41% | UD50 (Rattus norvegicus [25]): 78 µM/kg

CCCCCCCCCCCCCCCCCCCC(=O)OCC(COC(=O)CCCCCCCCCCCCCCCCCCC)OC(=O)Cc1c(C)n(C(=O)c2ccc(Cl)cc2)c2ccc(OC)cc12
ED25 (Rattus norvegicus [8]): 38 µM/kg

CCCC(=O)OCC(COC(=O)CCC)OC(=O)Cc1c(C)n(C(=O)c2ccc(Cl)cc2)c2ccc(OC)cc12
ED25 (Rattus norvegicus [8]): 22 µM/kg

COc1ccc2c(c1)c(CC(=O)O)c(C)n2C(=O)c1ccc(Cl)cc1 [INDOMETHACIN]
Inhibition (Rattus norvegicus [26]): 37% | Change (Rattus norvegicus [16]): 33% | Inhibition (Rattus norvegicus [17]): 57% | Change (Rattus norvegicus [27]): 74% | Change (Rattus norvegicus [28]): Active | Inhibition (Rattus norvegicus [29]): 75% | Inhibition (Rattus norvegicus [21]): 76% | ED25 (Rattus norvegicus [8]): 5 µM/kg | Change (Rattus norvegicus [30]): 25% | selectivity ratio [23]: 2 | Change (Rattus norvegicus [24]): 56% | Change (Rattus norvegicus [31]): Active | UD50 (Rattus norvegicus [25]): 10 µM/kg

COc1ccc2c(c1)c(CC(=O)OCC(O)COC(=O)Cc1c(C)n(C(=O)c3ccc(Cl)cc3)c3ccc(OC)cc13)c(C)n2C(=O)c1ccc(Cl)cc1
ED25 (Rattus norvegicus [32]): inactive

CCCCCCCCCC(=O)OCC(COC(=O)CCCCCCCCC)OC(=O)Cc1c(C)n(C(=O)c2ccc(Cl)cc2)c2ccc(OC)cc12
ED25 (Rattus norvegicus [8]): 18 µM/kg

COc1ccc2c(c1)c(CC(=O)OCC(O)CO)c(C)n2C(=O)c1ccc(Cl)cc1 (centres undefined)
Inhibition (Rattus norvegicus [1]): 57% | Inhibition (Rattus norvegicus [2]): 76% | Change (Rattus norvegicus [3]): 55% | Change (Rattus norvegicus [4]): significant body weight | Change (Rattus norvegicus [5]): 31% | Change (Rattus norvegicus [6]): 53% | ED25 (Rattus norvegicus [8]): 5 µM/kg | Inhibition (Rattus norvegicus [9]): 73% | Change (Rattus norvegicus [10]): 42% | Change (Rattus norvegicus [11]): significant body weight | Inhibition (Rattus norvegicus [13]): 67%

CCCCCCCCCCCCCCCC(=O)OCC(COC(=O)CCCCCCCCCCCCCCC)OC(=O)Cc1c(C)n(C(=O)c2ccc(Cl)cc2)c2ccc(OC)cc12
ED25 (Rattus norvegicus [8]): 23 µM/kg

COc1ccc2c(c1)c(CC(=O)OCC(CO)OC(=O)Cc1c(C)n(C(=O)c3ccc(Cl)cc3)c3ccc(OC)cc13)c(C)n2C(=O)c1ccc(Cl)cc1 (centres undefined)
ED25 (Rattus norvegicus [8]): 31 µM/kg

COc1ccc2c(c1)c(CC(=O)OC(CO)CO)c(C)n2C(=O)c1ccc(Cl)cc1
ED25 (Rattus norvegicus [8]): 21 µM/kg

COc1ccc2c(c1)c(CC(=O)OCC(COC(=O)Cc1c(C)n(C(=O)c3ccc(Cl)cc3)c3ccc(OC)cc13)OC(=O)Cc1c(C)n(C(=O)c3ccc(Cl)cc3)c3ccc(OC)cc13)c(C)n2C(=O)c1ccc(Cl)cc1
ED25 (Rattus norvegicus [33]): inactive

CCCCCCCC(=O)OCC(COC(=O)CCCCCCC)OC(=O)Cc1c(C)n(C(=O)c2ccc(Cl)cc2)c2ccc(OC)cc12
ED25 (Rattus norvegicus [8]): 12 µM/kg
